Test results reported in ChEMBL document CHEMBL4422671, “New Quinolylnitrones for Stroke Therapy: Antioxidant and Neuroprotective ( Z)- N- tert-Butyl-1-(2-chloro-6-methoxyquinolin-3-yl)methanimine Oxide as a New Lead-Compound for Ischemic Stroke Treatment” (J Med Chem, 2019).
The source made the active and inactive calls. The rule behind the calls is not given here.

Assays:
[1] = Neuroprotective activity against oxygen-glucose deprivation-induced cell death in Sprague-Dawley rat primary neuronal cells assessed as cell viability at 250 uM treated at onset of recovery period and measured at 24 hrs of recovery by MTT assay relative to control; type: functional; details: Primary neuron, read-out: Activity
How it was run: (§1)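 Rat cortical neurons from E16–17 Sprague-Dawley embryos, used at 6–7 days in serum-free medium. OGD: glucose-free medium bubbled with 95% N2/5% CO2, <0.1% O2, 6.5% CO2, 37 °C, 4 h. Compound added at start of 24 h normoxic recovery. Viability by MTT (0.2 mg/mL, 1.5 h), lysis with HCl/SDS, read at 595/690 nm, relative to 100% control. Four to eight culture batches, each in quadruplicate.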

[2] = Neuroprotective activity against oxygen-glucose deprivation-induced cell death in Sprague-Dawley rat primary neuronal cells assessed as cell viability at 10 uM treated at onset of recovery period and measured at 24 hrs of recovery by MTT assay relative to control; type: functional; details: Primary neuron, read-out: Activity; how it was run: as §1
[3] = Neuroprotective activity against oxygen-glucose deprivation-induced cell death in Sprague-Dawley rat primary neuronal cells assessed as cell viability at 100 uM treated at onset of recovery period and measured at 24 hrs of recovery by MTT assay relative to control; type: functional; details: Primary neuron, read-out: Activity; how it was run: as §1
[4] = Antioxidant activity assessed as DPPH free radical scavenging activity at 0.1 mM measured after 20 to 60 mins; type: functional
How it was run: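 DPPH 0.1 mM in absolute ethanol with compound at 0.1 mM final (from DMSO). Absorbance at 517 nm recorded after 20 and 60 min at rt. NDGA as standard.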

[5] = Antioxidant activity assessed as hydroxyl radical scavenging activity at 0.1 mM measured after 30 mins; type: functional
How it was run: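 Hydroxyl radicals from Fe3+/ascorbic acid: EDTA 0.1 mM, Fe3+ 167 μM, DMSO 33 mM, compound 0.1 mM and ascorbic acid 10 mM in 50 mM phosphate buffer pH 7.4. Incubated 37 °C for 30 min, stopped with 17% w/v TCA. Read-out is inhibition of formaldehyde formation, given as % scavenging. Trolox as reference.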

[6] = Antioxidant activity assessed as inhibition of linoleic acid peroxidation activity at 10 uL; type: functional; set-up: scale not given: the % may be the effect or the level left
How it was run: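 AAPH-initiated peroxidation of sodium linoleate dispersion (16 mM, 10 μL) in 0.05 M phosphate buffer pH 7.4 at 37 °C under air. Initiator was 50 μL of 40 mM AAPH, with 10 μL compound added. Conjugated diene hydroperoxide followed at 234 nm. Trolox as reference.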

[7] = Antioxidant activity assessed as ABTS radical cation scavenging activity by measuring trolox equivalents at 10 uL after 1 min; type: functional
How it was run: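 ABTS radical cation made from 2 mM aqueous ABTS plus 0.17 mM potassium persulfate in 20 mM phosphate buffer pH 7.4, kept 12–16 h dark at rt. Diluted with ethanol to A734 0.70, then mixed with 10 μL compound from 10 mM stock. Absorbance read at rt 1 min after mixing. Trolox as standard.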

[8] = biological target: Lipoxygenase (Glycine max) (UniProt Q39829); test: Inhibition of soybean lipoxygenase at 1 to 100 uM using sodium linoleate as substrate by UV-based analysis relative to control
How it was run: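 Soybean lipoxygenase (enzyme 1/9 ×10⁻⁴ w/v in saline) incubated at rt with 0.1 mM sodium linoleate and compound in DMSO, at several concentrations from 1 to 100 µM diluted from 10 mM stock. Conversion to 13-hydroperoxylinoleic acid recorded at 234 nm; IC50 derived. NDGA as reference inhibitor.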

[9] = Antiinflammatory activity assessed as NO release at 100 uM after 60 mins in presence of L-cysteine by Griess reagent-based relative to control; type: functional
How it was run: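 NO-release test: compound at 100 μM final (from DMSO) in 50 mM phosphate buffer pH 7.4 containing 1 mM L-cysteine, 60 min at 37 °C. Reaction mixture then treated with Griess reagent, left 10 min at rt, absorbance read at 540 nm. Sodium nitroprusside as standard. Mean of three to four determinations.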

[10] = Antioxidant activity assessed as superoxide anion scavenging activity at 0.1 mM pH 7.4 after 10 mins by NBT assay; type: functional
How it was run: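 Superoxide generated by xanthine/xanthine oxidase (0.07 U/mL) in 0.1 M phosphate buffer pH 7.4 containing NBT and compound at 0.1 mM final. After 10 min at rt, absorbance read at 560 nm. Caffeic acid as standard.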

Rattus norvegicus = test: Antiinflammatory activity in Fisher 344 rat model of carrageenan-induced edema assessed as inhibition of carrageenan-induced paw edema at 0.01 mmol/kg, ip dosed simultaneously with carrageenan injection relative to control; type: functional; details: Fisher 344, ip
How it was run: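 Fisher 344 rats (150–200 g), both sexes. Edema was induced by intradermal injection of 0.1 mL 2% carrageenan in water into the right hind paw. Compound was suspended in water with a few drops of Tween 80. Rats were euthanized 3.5 h later. The injected-minus-uninjected paw weight difference was compared with water or Tween-water controls as % inhibition. Mean of two experiments, n = 6 each.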

Primary neuron [11] = test: Neuroprotective activity against oxygen-glucose deprivation-induced ischemia in Sprague-Dawley rat primary neuronal cells assessed as reduction in ROS generation at 10 to 250 uM measured after 2 hrs of recovery post OGD by fluorometric assay; type: functional, cell-based
How it was run: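 Primary rat cortical neurons exposed to 4 h OGD; compound added at onset of recovery together with a cell-permeable ROS probe. Fluorescence (ex 490/em 535 nm) read after 2 h recovery and expressed as % of control. Mean of four independent experiments.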

Primary neuron [12] = test: Neuroprotective activity against oxygen-glucose deprivation-induced ischemia in Sprague-Dawley rat primary neuronal cells assessed as reduction in lipid peroxidation at 10 to 250 uM measured after 4 hrs of recovery post OGD by fluorometric assay; type: functional, cell-based
Primary neuron [13] = test: Neuroprotective activity against oxygen-glucose deprivation-induced cell death in Sprague-Dawley rat primary neuronal cells assessed as increase in cell viability at 10 uM pretreated for 24 hrs followed by OGD challenge for 4 hrs and measured after 24 hrs of recovery period post OGD measured by MTT assay; type: functional, cell-based
How it was run: (§2)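 Rat cortical neuron cultures (E16–17 Sprague-Dawley, 6–7 days in vitro) treated with compound (1–250 µM range) 24 h before 4 h OGD at <0.1% O2, 37 °C. Cells then recovered 24 h under normoxia with glucose. Viability by MTT absorbance at 595/690 nm, relative to untreated control.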

[14] = Cytotoxicity in oxygen-glucose deprivation-induced Sprague-Dawley rat primary neuronal cells assessed as reduction in cell viability at 250 uM pretreated for 24 hrs followed by OGD challenge for 4 hrs and measured after 24 hrs of recovery period post OGD measured by MTT assay; type: cell-based; details: primary neuron; how it was run: as §2
Mus musculus [15] = test: Neuroprotective activity in C57BL/6 mouse model of ischemia-induced cerebral ischemia model assessed reduction in neurodeficit score at 1.5 mg/kg, ip administered at onset of reperfusion period and measured at 5 days reperfusion post ischemia; type: functional, organism-based
Mus musculus [16] = test: (§3) Neuroprotective activity in C57BL/6 mouse model of ischemia-induced cerebral ischemia model assessed reduction in neuronal cell death in hippocampal CA1 region at 1.5 mg/kg, ip administered at onset of reperfusion period and measured at 5 days reperfusion post ischemia by Fluoro-Jade-staining assay based relative to control; type: functional; set-up: scale not given: the % may be the effect or the level left
Mus musculus [17] = test: as §3, with “cortical” for “hippocampal CA1”; type: functional; set-up: scale not given: the % may be the effect or the level left
Mus musculus [18] = test: Neuroprotective activity in C57BL/6 mouse model of ischemia-induced cerebral ischemia model assessed as reduction in apoptosis in hippocampal CA1 region at 1.5 mg/kg, ip administered at onset of reperfusion period and measured at 5 days reperfusion post ischemia by TUNNEL assay relative to control; type: functional; set-up: scale not given: the % may be the effect or the level left
Mus musculus [19] = test: Neuroprotective activity in C57BL/6 mouse model of ischemia-induced cerebral ischemia model assessed as reduction in apoptosis in cortical region at 1.5 mg/kg, ip administered at onset of reperfusion period and measured at 5 days reperfusion post ischemia by TUNNEL assay relative to control; type: functional; set-up: scale not given: the % may be the effect or the level left
Mus musculus [20] = test: Neuroprotective activity in C57BL/6 mouse model of transient middle cerebral artery occlusion-induced ttransient focal cerebral ischemia assessed decrease in motor deficit at 1.5 to 2 mg/kg, ip measured after 48 hrs post dose by grip strength Test; type: functional, organism-based
How it was run: (§4)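 Male C57BL/6 mice (9–12 weeks) under isoflurane. Distal MCA compressed 60 min with a needle, occlusion confirmed by laser-Doppler; buprenorphine given sc. Compound given ip at reperfusion onset. Grip strength recorded at 24 and 48 h versus presurgery. Infarct area/volume measured at 48 h from TTC-stained 1 mm coronal sections. n = 8 per group.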

Mus musculus [21] = test: Neuroprotective activity in C57BL/6 mouse model of transient middle cerebral artery occlusion-induced ttransient focal cerebral ischemia assessed decrease in motor deficit at 2 mg/kg, ip measured after 24 hrs post dose by grip strength Test; type: functional, organism-based; how it was run: as §4
Mus musculus [22] = test: Neuroprotective activity in C57BL/6 mouse model of transient middle cerebral artery occlusion-induced ttransient focal cerebral ischemia assessed decrease in motor deficit by measuring improvement in grip strength at 1.5 to 2 mg/kg, ip measured after 48 hrs post dose by grip strength Test; type: functional; set-up: scale not given: the % may be the effect or the level left; how it was run: as §4
Mus musculus [23] = test: Neuroprotective activity in C57BL/6 mouse model of transient middle cerebral artery occlusion-induced ttransient focal cerebral ischemia assessed decrease in size of ischemic lesion at 2 mg/kg, ip measured after 48 hrs post dose relative to control; type: functional; set-up: scale not given: the % may be the effect or the level left; how it was run: as §4

Work on COc1ccc2nc(Cl)c(/C=[N+](\[O-])C(C)(C)C)cc2c1 yielded a viability at 250 µM [1] of 65.9%, a viability at 10 µM [2] of 52% and a viability at 100 µM [3] of 77.1%. It also gave an Activity [4] of 4%, an Activity [5] of 100% and an Activity [6] of 22%. The Activity [7] was 7%, the inhibition [8] was 29% and the Activity [9] was 3%. For the same compound, the Activity [10] was 5%, the inhibition in vivo at 10 µmol/kg (Rattus norvegicus) was 48.5% and the Activity (Primary neuron [11]) was “Active”. The Activity (Primary neuron [12]) was “Active”, the Activity (Primary neuron [13]) was “Active” and the Activity [14] was “Toxic”. For the same compound, the Activity (Mus musculus [15]) was “Active”, the Activity (Mus musculus [16]) was 33% and the Activity (Mus musculus [17]) was 90%. The Activity (Mus musculus [18]) was 39%, the Activity (Mus musculus [19]) was 84% and the Activity (Mus musculus [20]) was “Active”. For the same compound, the Activity (Mus musculus [21]) was “Active”, the Activity (Mus musculus [22]) was 11.8% and the Activity (Mus musculus [23]) was 44%.
